pIC50: −log10 of the molar value. Activity calls are given as the source filed them. No cut-off for these calls is given here.
Tests used:
[1] = test system: MCF7; experiment: Antiproliferative activity against human MCF7 cells assessed as cell growth inhibition incubated for 48 hr by MTT assay; details: MCF7, 48 h
[2] = test system: A549; experiment: Antiproliferative activity against human A549 cells assessed as cell growth inhibition incubated for 48 hr by MTT assay; details: A549, 48 h
[3] = test system: MDA-MB-231; experiment: Antiproliferative activity against human MDA-MB-231 cells assessed as cell growth inhibition incubated for 48 hr by MTT assay; format: functional, cell-based; details: for pIC50: Homo sapiens, MDA-MB-231, 48 h, read-out: IC50
In short: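 MTT titration: cells seeded 1×10^4/well for 24 h, then treated 48 h at 37 °C, 5% CO2 with 2.5, 5, 10, 20 μM. MTT 0.5 mg ml⁻¹ for 2 h, formazan in DMSO read at 570 nm; viability relative to 0.1% DMSO control. IC50 is the mean of three replicate experiments ± SD.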

[4] = test system: MDA-MB-231; experiment: Antiproliferative activity against human MDA-MB-231 cells assessed as cell growth inhibition at 10 uM incubated for 48 hr by MTT assay; format: functional
In short: (§1)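 Cells in RPMI with 10% FBS, 1% pen/strep at 37 °C, 5% CO2. […] MTT 0.5 mg ml⁻¹ for 2 h, formazan dissolved in DMSO, A570; viability = OD treated/OD control × 100. Triplicate.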

[5] = test system: MCF7; experiment: Antiproliferative activity against human MCF7 cells assessed as cell growth inhibition at 10 uM incubated for 48 hr by MTT assay; format: functional; in short: as §1
[6] = test system: A549; experiment: Antiproliferative activity against human A549 cells assessed as cell growth inhibition at 10 uM incubated for 48 hr by MTT assay; format: functional; in short: as §1
[7] = Antiproliferative activity against human F180 cells assessed as cell growth inhibition at 10 uM incubated for 48 hr by MTT assay; format: toxicity, cell-based; details: f180, 48 h; in short: as §1
[8] = molecular target: T1, Tubulin (Homo sapiens) (UniProt P68371+Q9H4B7+P0DPH7+P68366+Q13509+Q71U36+P04350+Q3ZCM7+P07437+P68363+Q9BQE3+Q6PEY2+Q13885+Q9BVA1+Q9BUF5); experiment: Inhibition of tubulin polymerization in human A549 cells assessed as inhibition of microtubule spindle formation with irregular morphology at 9 uM incubated for 24 hrs by immunofluorescence assay; format: cell-based
In short: (§2)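 Fixed in 3.7% paraformaldehyde, permeabilised with 0.1% Triton X-100, blocked with 1% BSA 1 h, anti-β-tubulin mouse mAb overnight at 4 °C, Alexa Fluor 488 secondary, DAPI; fluorescence microscopy.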

[9] = molecular target: T2, Tubulin (Sus scrofa) (UniProt P02554+P02550); experiment: Inhibition of porcine Tubulin polymerization assessed as increase in AUC by measuring fluorescence at 15 uM incubated for 1 hr by fluorescence microscopy; format: protein assay
[10] = molecular target: Tubulin; experiment: Inhibition of tubulin polymerization in human MCF7 cells by ELISA; format: cell-based
[11] = molecular target: T1, Tubulin (Homo sapiens); experiment: Inhibition of tubulin polymerization in human A549 cells assessed as inhibition of microtubule spindle formation with irregular morphology at 13 uM incubated for 24 hrs by immunofluorescence assay; format: cell-based; in short: as §2
[12] = molecular target: T2, Tubulin (Sus scrofa); experiment: Inhibition of porcine Tubulin polymerization assessed as decrease in AUC by measuring fluorescence at 15 uM incubated for 1 hr by fluorescence microscopy; format: protein assay
In short: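 Porcine tubulin at 2 mg ml⁻¹ in 80 mM PIPES, 2 mM MgCl₂, 0.5 mM EGTA pH 6.9, with 10 μM fluorescent reporter, 1 mM GTP and 15% glycerol, in a pre-warmed plate. […] Fluorescence (ex 360, em 450 nm) read once per min for 60 min at 37 °C. Area under the curve scored against the untreated control, taken as 100%.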

[13] = test system: MCF7; experiment: Cell cycle arrest in human MCF7 assessed as accumulation at pre G phase at 6 uM incubated for 24 hrs by propidium iodide staining flow cytometry; format: functional
In short: (§3)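 MCF-7 cells exposed to 6 μM for 24 h, DMSO vehicle control. Cells harvested, fixed in 70% ethanol on ice 15 min, then stained 1 h at room temperature with PI solution containing 0.1 mg mL⁻¹ RNaseA and 0.05% Triton X-100. DNA content read by flow cytometry; percentage of cells in each phase.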

[14] = test system: MCF7; experiment: Induction of apoptosis in human MCF7 cells assessed as Caspase-9 level at 6 uM incubated for 24 hrs by ELISA; format: functional
In short: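 MCF-7 cells incubated with or without 6 μM for 24 h, washed in PBS, lysed; caspase-9 in lysates quantified by ELISA kit (ng ml⁻¹). Mean of three replicates ± SD.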

[15] = test system: MCF7; experiment: Induction of apoptosis in human MCF7 cells assessed as early apoptotic cells at 6 uM incubated for 24 hrs by Annexin V-FITC/propidium iodide staining based flow cytometry (reference value: 0.55 %); format: functional
[16] = test system: MCF7; experiment: Induction of apoptosis in human MCF7 cells assessed as necrotic cells at 6 uM incubated for 24 hrs by Annexin V-FITC/propidium iodide staining based flow cytometry (reference value: 0.76 %); format: functional
[17] = test system: MCF7; experiment: Induction of apoptosis in human MCF7 cells assessed as Bax level at 6 uM incubated for 24 hrs by ELISA; format: functional
In short: (§4)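 MCF-7 in RPMI1640 with 10% FBS, exposed to 6 μM for 24 h, lysed in cell extraction buffer, lysate diluted in standard diluent; Bax (pg ml⁻¹) and Bcl2 (ng ml⁻¹) measured by ELISA. Mean of three replicates ± SD.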

[18] = test system: MCF7; experiment: Induction of apoptosis in human MCF7 cells assessed as Bcl-2 level at 6 uM incubated for 24 hrs by ELISA; format: functional; in short: as §4
[19] = test system: MCF7; experiment: Induction of apoptosis in human MCF7 cells assessed as late apoptotic cells at 6 uM incubated for 24 hrs by Annexin V-FITC/propidium iodide staining based flow cytometry (reference value: 0.17 %); format: functional
[20] = test system: MCF7; experiment: Cell cycle arrest in human MCF7 assessed as accumulation at G2/M phase at 6 uM incubated for 24 hrs by propidium iodide staining flow cytometry; format: functional; in short: as §3
[21] = test system: MCF7; experiment: Cell cycle arrest in human MCF7 assessed as accumulation at S phase at 6 uM incubated for 24 hrs by propidium iodide staining flow cytometry; format: functional; in short: as §3
[22] = test system: MCF7; experiment: Cell cycle arrest in human MCF7 assessed as accumulation at G1 phase at 6 uM incubated for 24 hrs by propidium iodide staining flow cytometry; format: functional; in short: as §3

T2 sequence (P02550 whole entry, looked up): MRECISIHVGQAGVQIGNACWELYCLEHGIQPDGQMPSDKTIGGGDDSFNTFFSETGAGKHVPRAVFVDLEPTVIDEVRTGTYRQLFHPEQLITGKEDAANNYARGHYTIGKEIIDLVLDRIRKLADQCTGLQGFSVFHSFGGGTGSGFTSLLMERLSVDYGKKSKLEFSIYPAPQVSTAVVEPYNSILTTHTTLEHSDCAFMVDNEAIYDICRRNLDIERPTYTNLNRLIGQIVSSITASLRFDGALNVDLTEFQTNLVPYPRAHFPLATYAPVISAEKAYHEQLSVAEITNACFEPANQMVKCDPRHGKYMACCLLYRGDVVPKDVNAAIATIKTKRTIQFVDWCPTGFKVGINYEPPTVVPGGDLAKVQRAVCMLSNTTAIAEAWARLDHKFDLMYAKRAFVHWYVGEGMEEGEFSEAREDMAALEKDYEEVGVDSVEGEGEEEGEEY
T2 sequence (P02554 whole entry, looked up): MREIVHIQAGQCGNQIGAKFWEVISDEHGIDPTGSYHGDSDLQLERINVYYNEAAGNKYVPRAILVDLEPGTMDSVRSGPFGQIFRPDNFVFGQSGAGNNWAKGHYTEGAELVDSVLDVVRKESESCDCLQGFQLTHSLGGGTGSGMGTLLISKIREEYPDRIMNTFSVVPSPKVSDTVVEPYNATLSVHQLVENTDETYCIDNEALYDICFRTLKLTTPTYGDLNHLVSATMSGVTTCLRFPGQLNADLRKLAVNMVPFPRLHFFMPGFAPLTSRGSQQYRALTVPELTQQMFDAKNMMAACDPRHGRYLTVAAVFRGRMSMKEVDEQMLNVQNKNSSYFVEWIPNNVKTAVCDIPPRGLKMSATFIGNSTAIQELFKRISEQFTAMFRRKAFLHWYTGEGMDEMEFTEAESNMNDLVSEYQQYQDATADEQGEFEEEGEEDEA

Q: With `CC(=O)O[C@H]1C(=O)[C@@]2(C)[C@H]([C@H](OC(=O)c3ccccc3)[C@]3(O)C[C@H](OC(=O)[C@H](O)[C@@H](NC(=O)c4ccccc4)c4ccccc4)C(C)=C1C3(C)C)[C@]1(OC(C)=O)CO[C@@H]1C[C@@H]2O` [PACLITAXEL] as the molecule, how does the pIC50 [1] read?
A: 8.21

Q: What about the pIC50 [2] of the same molecule?
A: 7.82

Q: What about the pIC50 [3] of the same molecule?
A: 7.71

Q: With `CCOc1ccc(C2C3=C(CCCC3=O)Nc3c2c(C)nn3-c2nc(C)cc(C)n2)cc1OC` (stereo not given) as the molecule, how does the pIC50 [1] read?
A: 4.63

Q: What about the inhibition at 10 µM [4] of the same molecule?
A: 40%

Q: And the inhibition at 10 µM [5]?
A: 40%

Q: What about the pIC50 [2] of the same molecule?
A: < 4.70

Q: And the inhibition at 10 µM [6]?
A: 40%

Q: What about the Activity [7] of the same molecule?
A: Toxic

Q: And the pIC50 [3]?
A: < 4.64

Q: With `COc1ccc(C(=O)c2cn(CC(=O)Nc3ccc(F)cc3)c3cc(OC)c(OC)cc3c2=O)cc1` as the molecule, how does the pIC50 [1] read?
A: 4.96

Q: And the inhibition at 10 µM [4]?
A: 50%

Q: And the inhibition at 10 µM [5]?
A: 50%

Q: What about the inhibition [8] of the same molecule?
A: Active

Q: What about the pIC50 [2] of the same molecule?
A: 5.03

Q: And the inhibition [9]?
A: Active

Q: And the inhibition at 10 µM [6]?
A: 50%

Q: And the Activity [7]?
A: Toxic

Q: And the pIC50 [3]?
A: 4.71

Q: And the pIC50 [10]?
A: 4.89

Q: With `COc1cc2c(=O)c(C(=O)c3ccc(F)cc3)cn(CC(=O)Nc3ccc(F)c(F)c3)c2cc1OC` as the molecule, how does the pIC50 [1] read?
A: 4.92

Q: And the inhibition at 10 µM [4]?
A: 80%

Q: And the inhibition [11]?
A: Active

Q: And the inhibition at 10 µM [5]?
A: 50%

Q: What about the pIC50 [2] of the same molecule?
A: 4.88

Q: What about the inhibition [9] of the same molecule?
A: Active

Q: What about the inhibition at 10 µM [6] of the same molecule?
A: 20%

Q: And the Activity [7]?
A: Toxic

Q: What about the IC50 ([3]; time 48 hrs) of the same molecule?
A: 14.1 µM

Q: And the pIC50 [10]?
A: 4.88

Q: For `COc1ccc(C2CC(O)=Nc3c2ncn3-c2cccc(C(F)(F)F)c2)cc1O` (stereo not given), which inhibition [12] is on record?
A: Active

Q: And the Activity [13]?
A: 1.48%

Q: What about the Activity [14] of the same molecule?
A: 13.7 ng/mL

Q: And the inhibition at 10 µM [4]?
A: 60%

Q: And the Activity [15]?
A: 5.96%

Q: What about the inhibition at 10 µM [5] of the same molecule?
A: 50%

Q: And the Activity [16]?
A: 7.11%

Q: And the Activity [17]?
A: 207.6 pg/mL

Q: What about the Activity [18] of the same molecule?
A: 2.1 ng/mL

Q: What about the Activity [19] of the same molecule?
A: 14.29%

Q: What about the inhibition at 10 µM [6] of the same molecule?
A: 40%

Q: And the Activity [7]?
A: Toxic

Q: What about the Activity [20] of the same molecule?
A: 3.38%

Q: And the Activity [21]?
A: 42.71%

Q: And the Activity [22]?
A: 53.91%

— ChEMBL document CHEMBL5108041, “Identification and validation of novel microtubule suppressors with an imidazopyridine scaffold through structure-based virtual screening and docking” (RSC Med Chem, 2022)
